Measurements taken from PMC5430754 (Acta Pharmaceutica Sinica. B, 2017).
Like-named read-outs stand apart in the source and are kept apart here.

Columns and labels:
[1] = target: sucrase (Rattus norvegicus, UniProt P23739); assay: α-glucosidase; type: biochemical; details: for Sucrase Inhibition (%): at the concentration of 10^—5 mol/L
[2] = target: T1, porcine pancreatic lipase (Sus scrofa, UniProt P00591); assay: lipase inhibitory activity; type: biochemical; details: for Lipase Inhibition (%): at the concentration of 10^—5 mol/L; for inhibition at 10 µM: 1 h, read-out: Lipase Inhibition (%)
T1 sequence (P00591 1-450): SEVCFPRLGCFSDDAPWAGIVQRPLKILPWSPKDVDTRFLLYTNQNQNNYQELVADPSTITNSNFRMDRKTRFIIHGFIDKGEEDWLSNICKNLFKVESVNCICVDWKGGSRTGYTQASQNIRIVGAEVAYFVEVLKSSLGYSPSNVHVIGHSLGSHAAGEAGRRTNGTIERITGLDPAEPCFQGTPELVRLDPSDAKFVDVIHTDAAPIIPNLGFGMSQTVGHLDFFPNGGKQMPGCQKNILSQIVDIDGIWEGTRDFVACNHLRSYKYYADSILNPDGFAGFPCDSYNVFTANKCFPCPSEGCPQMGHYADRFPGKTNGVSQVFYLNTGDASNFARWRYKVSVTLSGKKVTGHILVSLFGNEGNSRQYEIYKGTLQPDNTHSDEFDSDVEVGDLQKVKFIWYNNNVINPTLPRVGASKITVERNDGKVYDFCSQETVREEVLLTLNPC

[3] = tested on: maltase; assay: α-glucosidase; type: biochemical, Rat; details: for Maltase Inhibition (%): at the concentration of 10^—5 mol/L; for IC50: read-out: Maltase IC50, isolated compounds
In short: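 Rat small-intestinal brush-border membrane vesicles, suspended in 0.1 mol/L phosphate buffer pH 6.0, served as the α-glucosidase source. Enzyme, substrate and test compound were incubated in the same buffer for 30 min at 37 °C. The reaction was stopped by heating to 80–85 °C for 3 min. Released glucose was measured by the glucose oxidase method. Triplicates at five concentrations gave IC50 from dose–response curves; % inhibition was measured at 10⁻⁵ mol/L.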

[4] = read-out: Sucrase IC50, isolated compounds

Chain of sucrase (P23739 whole entry): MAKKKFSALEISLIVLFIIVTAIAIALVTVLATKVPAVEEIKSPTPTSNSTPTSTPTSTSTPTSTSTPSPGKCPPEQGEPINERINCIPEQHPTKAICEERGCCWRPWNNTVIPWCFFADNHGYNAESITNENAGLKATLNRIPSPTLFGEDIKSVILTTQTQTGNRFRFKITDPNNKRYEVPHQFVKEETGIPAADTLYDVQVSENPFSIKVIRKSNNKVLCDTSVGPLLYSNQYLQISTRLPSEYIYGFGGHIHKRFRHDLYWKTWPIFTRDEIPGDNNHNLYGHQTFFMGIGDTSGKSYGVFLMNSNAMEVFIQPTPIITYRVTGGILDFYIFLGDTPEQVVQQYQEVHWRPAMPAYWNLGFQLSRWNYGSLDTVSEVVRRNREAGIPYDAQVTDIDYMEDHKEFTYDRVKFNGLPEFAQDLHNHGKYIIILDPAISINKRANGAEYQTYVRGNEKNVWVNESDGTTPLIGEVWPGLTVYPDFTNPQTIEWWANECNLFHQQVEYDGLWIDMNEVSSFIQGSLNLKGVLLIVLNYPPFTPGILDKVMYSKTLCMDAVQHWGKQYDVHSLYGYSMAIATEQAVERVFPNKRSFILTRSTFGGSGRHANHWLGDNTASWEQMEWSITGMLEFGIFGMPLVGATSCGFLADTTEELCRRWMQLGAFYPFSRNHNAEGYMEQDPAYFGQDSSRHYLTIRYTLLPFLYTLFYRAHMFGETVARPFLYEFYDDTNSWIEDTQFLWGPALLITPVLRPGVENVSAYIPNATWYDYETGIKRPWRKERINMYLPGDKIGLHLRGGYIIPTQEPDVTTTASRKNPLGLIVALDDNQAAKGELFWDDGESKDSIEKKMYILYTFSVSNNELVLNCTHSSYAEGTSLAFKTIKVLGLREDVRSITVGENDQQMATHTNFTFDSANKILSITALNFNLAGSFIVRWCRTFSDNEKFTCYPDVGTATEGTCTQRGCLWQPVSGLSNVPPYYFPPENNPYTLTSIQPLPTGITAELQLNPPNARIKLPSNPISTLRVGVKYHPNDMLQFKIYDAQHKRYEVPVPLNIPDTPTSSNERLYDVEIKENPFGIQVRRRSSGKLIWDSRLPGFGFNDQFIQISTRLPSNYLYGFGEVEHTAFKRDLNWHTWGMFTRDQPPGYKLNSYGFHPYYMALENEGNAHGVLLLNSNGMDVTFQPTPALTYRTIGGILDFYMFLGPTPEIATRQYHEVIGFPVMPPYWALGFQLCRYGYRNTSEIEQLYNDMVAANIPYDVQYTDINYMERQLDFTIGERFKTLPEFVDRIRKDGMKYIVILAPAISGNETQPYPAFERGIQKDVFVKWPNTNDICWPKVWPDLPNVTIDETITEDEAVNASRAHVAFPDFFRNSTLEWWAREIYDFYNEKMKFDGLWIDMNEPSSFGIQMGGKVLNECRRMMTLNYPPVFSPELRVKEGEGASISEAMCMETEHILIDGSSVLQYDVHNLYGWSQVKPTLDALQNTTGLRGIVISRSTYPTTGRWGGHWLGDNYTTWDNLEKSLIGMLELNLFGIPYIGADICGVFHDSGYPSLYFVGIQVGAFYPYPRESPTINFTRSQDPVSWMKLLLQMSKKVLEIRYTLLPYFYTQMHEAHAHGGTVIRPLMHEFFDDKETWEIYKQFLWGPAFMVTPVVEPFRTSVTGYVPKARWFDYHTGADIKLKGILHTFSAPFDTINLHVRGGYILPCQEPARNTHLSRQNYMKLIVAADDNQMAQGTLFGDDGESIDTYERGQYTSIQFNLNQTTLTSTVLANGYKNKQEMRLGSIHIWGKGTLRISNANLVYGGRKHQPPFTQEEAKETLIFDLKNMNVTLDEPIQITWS

Row | SMILES | Sucrase Inhibition (%) [1] | IC50 [1, 4] | Lipase Inhibition (%) [2] | Maltase Inhibition (%) [3] | IC50 [3] | IC50 [1] | inhibition at 10 µM ([1]; 0.5 h, read-out: Sucrase Inhibition (%)) | IC50 [2] | inhibition at 10 µM [2] | IC50 ([2]; read-out: Lipase IC50, isolated compounds)
1 | O=C1c2c(O)cc(O)cc2O[C@H](c2cc(O)c(O)c(O)c2)[C@H]1O [Compound 5, ampelopsin] |  |  |  | 92.0% | 200 µM | 74.6 µM | 90.4% | 20.4 µM | 92.1% | 
2 | Oc1cc(O)c2c(c1)O[C@H](c1ccc(O)c(O)c1)[C@@H](O)C2 [Compound 4, (+)-catechin] | 21.5% |  | 64.9% | 16.1% |  |  |  |  |  | 39.7 µM
3 | Oc1cc(O)c2c(c1)O[C@H](c1ccc(O)c(O)c1)[C@H](O)C2 [Compound 6, (–)-epicatechin] |  |  |  | 48.5% |  |  |  | 32.2 µM | 70.4% | 

The next lines start with the values.

Row | Sucrase Inhibition (%) [1] | IC50 [1, 4] | Lipase Inhibition (%) [2] | Maltase Inhibition (%) [3] | IC50 [3] | IC50 [1] | inhibition at 10 µM ([1]; 0.5 h, read-out: Sucrase Inhibition (%)) | IC50 [2] | inhibition at 10 µM [2] | IC50 ([2]; read-out: Lipase IC50, isolated compounds) | SMILES
4 | 71.3% | 62.1 µM | 41.6% |  |  |  |  |  |  |  | O=C(/C=C/c1ccc(O)cc1)O[C@@H]1Cc2c(O)cc(O)cc2O[C@@H]1c1ccc(O)c(O)c1 [Compound 2, (–)-epicatechin-3-O-(E)-coumarate]
5 | 45.4% |  | 42.6% | 71.8% | 49.7 µM |  |  |  |  |  | O=C(/C=C\c1ccc(O)cc1)O[C@@H]1Cc2c(O)cc(O)cc2O[C@@H]1c1ccc(O)c(O)c1 [Compound 1, (–)-epicatechin-3-O-(Z)-coumarate]
6 | 64.5% | 107 µM | 36.3% |  |  |  |  |  |  |  | O=C(/C=C/c1ccc(O)c(O)c1)O[C@@H]1Cc2c(O)cc(O)cc2O[C@@H]1c1ccc(O)c(O)c1 [Compound 3, (–)-epicatechin-3-O-(E)-caffeate]
